Experimental data from ChEMBL document CHEMBL4145543, “Synthesis and pharmacological evaluation of 6,7-dimethoxy-1,2,3,4-tetrahydroisoquinoline derivatives as sigma-2 receptor ligands” (Eur J Med Chem, 2018).

Experiments:
[1] = Selectivity ratio of Ki for sigma-1 receptor in guinea pig brain membranes to Ki for sigma-2 receptor in Sprague-Dawley rat liver membranes; format: cell membranes
[2] = system: KYSE-140; test: Cytotoxicity against human KYSE-140 cells after 48 hrs by CCK8 assay; format: functional, cell-based; conditions: KYSE-140, 48 h
In short: (§1)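 Exponentially growing Huh7 or KYSE-140 cells seeded at 4,000 cells/well, adhered overnight, then exposed to 6 concentrations for 48 h; DMSO vehicle control. CCK-8 added, 2 h at 37 °C in dark, absorbance at 450 nm. Viability as percent of control OD; IC50 by curve fitting, at least three experiments.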

[3] = system: Huh-7; test: Cytotoxicity against human HuH7 cells after 48 hrs by CCK8 assay; format: functional, cell-based; conditions: Huh-7, 48 h; in short: as §1
[4] = target: T1, Sigma intracellular receptor 2 (Rattus norvegicus, UniProt Q5U3Y7); test: Displacement of [3H]DTG from sigma-2 receptor in Sprague-Dawley rat liver membranes after 120 mins in presence of (+)-pentazocine by microbeta scintillation counting method; format: cell membranes, Membrane
T1 sequence (Q5U3Y7 whole entry): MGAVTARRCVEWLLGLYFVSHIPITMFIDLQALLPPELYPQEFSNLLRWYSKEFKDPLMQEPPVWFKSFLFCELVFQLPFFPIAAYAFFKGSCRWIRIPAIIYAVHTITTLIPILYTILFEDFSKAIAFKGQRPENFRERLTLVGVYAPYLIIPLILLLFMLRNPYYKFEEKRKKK

[5] = target: T2, Sigma intracellular receptor 2 (Rattus norvegicus) (UniProt Q5U3Y7); test: Displacement of [3H]DTG from sigma-2 receptor in Sprague-Dawley rat liver membranes at 1 uM after 120 mins in presence of (+)-pentazocine by microbeta scintillation counting method relative to control; format: cell membranes; conditions: Membrane
T2 sequence (whole entry): T1 sequence (Q5U3Y7 whole entry)
In short: (§2)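 Single-point screen at 1 µM for displacement of [3H](+)-pentazocine (sigma-1, guinea pig brain membranes) or [3H]-DTG (sigma-2, rat liver membranes, with 100 nM (+)-pentazocine); 25 °C, pH 8.0 Tris buffer. Hits were defined as >50% displacement.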

[6] = target: Sigma non-opioid intracellular receptor 1 (Cavia porcellus, UniProt Q60492); test: Displacement of [3H]-(+)-pentazocine from sigma-1 receptor in guinea pig brain membranes after 120 mins by microbeta scintillation counting method; format: cell membranes, Membrane
In short: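 Guinea pig brain membranes (frozen brains minus cerebellum; 300 µg) incubated with 6 nM [3H]-(+)-pentazocine stock (~42 Ci/mmol), 50 mM Tris-HCl pH 8.0, 25 °C, 120 min. Compounds from ethanol, 0.1-1000 nM, 10 points. Ice-cold 10 mM Tris stop, GF/B filtration, scintillation counting. Nonspecific defined with (+)-pentazocine or haloperidol (10 µM).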

[7] = target: Sigma non-opioid intracellular receptor 1 (Cavia porcellus) (UniProt Q60492); test: Displacement of [3H]-(+)-pentazocine from sigma-1 receptor in guinea pig brain membranes at 1 uM after 120 mins by microbeta scintillation counting method relative to control; format: cell membranes; conditions: Membrane; in short: as §2
[8] = target: Sigma non-opioid intracellular receptor 1 (Homo sapiens, UniProt Q99720); test: Binding affinity to sigma-1 receptor (unknown origin)
[9] = target: Sigma intracellular receptor 2 (Homo sapiens, UniProt Q5BJF2); test: Binding affinity to sigma-2 receptor (unknown origin)
Chain of Sigma intracellular receptor 2 (Homo sapiens, UniProt Q5BJF2) (Q5BJF2 whole entry): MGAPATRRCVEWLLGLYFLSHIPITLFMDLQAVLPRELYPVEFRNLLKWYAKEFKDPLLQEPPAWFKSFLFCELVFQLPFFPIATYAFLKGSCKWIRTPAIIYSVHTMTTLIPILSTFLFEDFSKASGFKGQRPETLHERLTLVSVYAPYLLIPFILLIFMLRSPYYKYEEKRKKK

Chain of Sigma non-opioid intracellular receptor 1 (Cavia porcellus, UniProt Q60492) (Q60492 whole entry): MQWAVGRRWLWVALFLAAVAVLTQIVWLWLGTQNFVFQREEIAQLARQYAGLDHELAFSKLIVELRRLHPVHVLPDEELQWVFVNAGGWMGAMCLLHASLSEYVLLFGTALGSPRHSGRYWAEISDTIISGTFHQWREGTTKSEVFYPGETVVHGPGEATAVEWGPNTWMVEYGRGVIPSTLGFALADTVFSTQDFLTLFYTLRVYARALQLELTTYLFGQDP
Chain of Sigma non-opioid intracellular receptor 1 (Cavia porcellus) (Q60492 whole entry): as above
Chain of Sigma non-opioid intracellular receptor 1 (Homo sapiens, UniProt Q99720) (Q99720 whole entry): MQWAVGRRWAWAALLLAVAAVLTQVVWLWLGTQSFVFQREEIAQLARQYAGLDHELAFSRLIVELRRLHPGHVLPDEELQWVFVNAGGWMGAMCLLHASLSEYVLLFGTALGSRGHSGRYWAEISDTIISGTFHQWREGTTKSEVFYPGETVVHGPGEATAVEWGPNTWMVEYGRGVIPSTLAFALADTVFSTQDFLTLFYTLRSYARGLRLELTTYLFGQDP

Row | SMILES | Ratio Ki [1] | IC50 [2] [nM] | IC50 [3] [nM] | Ki [4] [nM] | inhibition [5] [%] | Ki [6] [nM] | inhibition [7] [%] | Ki [8] [nM] | Ki [9] [nM]
1 | COc1ccc(C(=O)CCCCN2CCc3cc(OC)c(OC)cc3C2)c(C)c1 | > 196 | > 100 | > 100 | 5.1 | > 50 | > 1000 | > 50 |  | 
2 | COc1ccc(C(O)CN2CCc3cc(OC)c(OC)cc3C2)c(OC)c1 (stereo unspecified) | > 16 | > 100 | > 100 | 62 | > 50 | > 1000 | > 50 |  | 
3 | CC[C@H]1C[C@@H]2C[C@H]3c4[nH]c5ccc(OC)cc5c4CCN(C2)[C@@H]13 |  |  |  |  |  |  |  | 9310 | 90.4
4 | COc1ccc(C(=O)CN2CCc3cc(OC)c(OC)cc3C2)c(OC)c1 | > 18 | > 100 | > 100 | 53.8 | > 50 | > 1000 | > 50 |  | 
5 | CCn1c(=O)n(C(=O)NC2C[C@@H]3CC[C@@H](C2)N3C)c2ccccc21 (stereo partly specified) |  |  |  |  |  |  |  | 6300 | 32
6 | COc1ccc(C(=O)CCCCN2CCc3cc(OC)c(OC)cc3C2)c(OC)c1 | 5.6 | 88300 | > 100 | 5.8 | > 50 | 32.9 | > 50 |  | 
7 | COc1cc2c(cc1OC)CN(CCCn1cnc3cc(OC)c(OC)cc3c1=O)CC2 | > 71.9 | > 100 | > 100 | 13.9 | > 50 | > 1000 | > 50 |  | 
8 | COc1ccc(C(O)CCN2CCc3cc(OC)c(OC)cc3C2)c(OC)c1 (stereo unspecified) | > 33 | 26100 | 45900 | 30.2 | > 50 | > 1000 | > 50 |  | 
9 | c1ccc2c(c1)c1ccccc1n2CCCN1CCN(C2CCCCC2)CC1 |  |  |  |  |  |  |  | 3450 | 12.6
10 | COc1ccc(C(=O)CCN2CCc3cc(OC)c(OC)cc3C2)c(OC)c1 | > 14 | > 100 | 75300 | 68.1 | > 50 | > 1000 | > 50 |  | 
11 | COc1cc2c(cc1OC)CN(CCC(=O)c1c(C)c(OC)c(OC)c(OC)c1O)CC2 |  | 93700 | 81600 | > 1000 | > 50 | > 1000 | > 50 |  | 
12 | COc1ccc(C)cc1NC(=O)OC1C[C@H]2CCC[C@H](C1)N2CCCCCCN (stereo partly specified) |  |  |  |  |  |  |  | 1420 | 5.19
13 | COc1ccc(C(O)CCCCN2CCc3cc(OC)c(OC)cc3C2)c(C)c1 (stereo unspecified) | > 192 | 14900 | 12500 | 5.2 | > 50 | > 1000 | > 50 |  | 
14 | COc1cc2c(cc1OC)CN(CCn1cnc3cc(Cl)c([N+](=O)[O-])cc3c1=O)CC2 |  | > 100 | > 100 | > 1000 | > 50 | > 1000 | > 50 |  | 
15 | COc1cc2c(cc1OC)CN(CCCCNC(=O)c1cc(I)cc(OC)c1OCC[18F])CC2 |  |  |  |  |  |  |  | 2150 | 0.26
16 | COc1cc2c(cc1OC)CN(CCCn1cnc3cc(Cl)c([N+](=O)[O-])cc3c1=O)CC2 |  | > 100 | > 100 | > 1000 | > 50 | > 1000 | > 50 |  | 
17 | COc1ccc(C(O)CCCCN2CCc3cc(OC)c(OC)cc3C2)c(OC)c1 (stereo unspecified) | > 161 |  |  | 6.2 | > 50 | > 1000 | > 50 |  | 
18 | COc1cc2c(cc1OC)CN(CCCCn1cnc3cc(Cl)c([N+](=O)[O-])cc3c1=O)CC2 |  | > 100 | > 100 | > 1000 | > 50 | > 1000 | > 50 |  | 
19 | COc1ccc(C(=O)CCN2CCc3cc(OC)c(OC)cc3C2)c(C)c1 | 0.5 | 60100 | 42800 | 23.7 | > 50 | 13.3 | > 50 |  | 
20 | COc1ccc(C(O)CCN2CCc3cc(OC)c(OC)cc3C2)c(C)c1 (stereo unspecified) | > 55 | > 100 | > 100 | 18.2 | > 50 | > 1000 | > 50 |  | 
21 | COc1cc2c(cc1OC)CN(CCCCn1cnc3cc(OC)c(OC)cc3c1=O)CC2 | > 22.8 | > 100 | > 100 | 43.8 | > 50 | > 1000 | > 50 |  | 
